# RAM network inh – blocks the yeast RAM network. S. cerevisiae dse1pr::URA3 reporter, 5-FOA growth OD615, 2 d; analog-sensitive cbk1-as2 kinase mutant strain. inhibition, % at 50 µM. 1.8% of 190,000 active. AID 868;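 active = inhibition above a set limit, 3 SD over mean compound inhibition, cut at about 8.4% in these data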;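 also: 0% = DMSO-only wells with no growth and 100% = 10 µM 1-NA-PP1 full growth; inhibition rescues growth on 5-FOA so higher OD means more RAM inhibition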
# Yeast growth inh – reduces growth of yeast BB579 in restrictive medium | inhibition, % at 10 µM | 0.51% of 140,000 active | S. cerevisiae BB579 growth, OD615, 48 h;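 active = inhibition above a set limit, 3 SD over the mean compound inhibition, cut at about 44% in these data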
#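 System: Saccharomyces cerevisiae DeaD strain BB579, replicative lifespan model yeast | Buffer or medium: Restrictive glucose-based CSMM-D medium | Times: 4 h preincubation and 48 h exposure at 30 °C | Detection: OD615 turbidity measurement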
# Yeast lifespan up – extends the lifespan of yeast | S. cerevisiae growth with nicotinamide, OD615; deaD strain in restrictive glucose medium | inhibition of the nicotinamide effect, % at 10 µM | 0.68% of 130,000 active | AID 775;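 active = inhibition above a set limit, placed 3 SD over the median of all compounds, cut at about 26% in these data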;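 also: 0% = nicotinamide-treated wells and 100% = cells grown without nicotinamide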
#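 Measured by: optical density (absorbance) at 615 nm; System: modified budding yeast, DeaD strain; Medium: restrictive CSMM-D dextrose medium; Timing: 4 h preincubation then 48 h treatment at 30 °C.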
# RAM efflux-def – RAM network inhibitors in efflux-deficient yeast; AID 1305; 1,200 tested, under 10 active; max inhibition, %; S. cerevisiae efflux-deficient reporter strain, 5-FOA growth OD615, 2 days; shares compounds with RAM network inh; call rule not given here;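 also: plate controls were vehicle for no effect and reference inhibitor for full effect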
# Numbers without * were called inactive; nt = no result given. Hits are enriched below; roughly 2.6% of the tested compounds scored in any of these assays.
SMILES,RAM network inh,Yeast growth inh,Yeast lifespan up,RAM efflux-def
Cn1cccc1C(=O)OCC(=O)NC(=O)NC1CCCCC1,0.5,nt,nt,nt
CSc1ccccc1NC(=O)CN1CC(C)OC(C)C1 (stereo not drawn),1.3,nt,nt,nt
CCCN(CCC)C(=O)NC1CC(=O)N(c2ccc(OC)cc2)C1 (stereo not drawn),1.8,4.0,-8.1,nt
Cc1ccc2occ(C(=O)c3ccco3)c(=O)c2c1,0.8,-50.4,57.5,nt
Cc1cccc(C)c1OC1(c2ccccc2)OC(=O)c2ccccc21 (stereo not drawn),11.9*,-59.8,-13.3,6.0
COC(=O)c1ccccc1NC(=O)N1CCN(c2ccc(OC)cc2)CC1,2.9,nt,nt,nt
Cc1onc(-c2ccccc2)c1C(=O)NC(=S)NNC(=O)c1ccccc1O,5.0,3.5,5.9,nt
CC(=O)c1cc(C(=O)c2ccccc2)sc1Nc1ccccc1,11.6*,-26.9,0.0,3.1
O=C(O)CCC(=O)Nc1cccc(-c2csc(-c3ccccc3)n2)c1,2.8,nt,nt,nt
COc1ccc(OC)c(NC(=O)CSCc2cnn(-c3ccccc3)c2-n2cccc2)c1,16.3*,-47.8,35.2,2.8
COc1cccc(-c2csc(N3CCN(C(=S)Nc4ccccc4C)CC3)n2)c1,6.3,nt,nt,nt
COc1cccc(C(=O)/C=C/c2ccc(N3CCCCC3)c([N+](=O)[O-])c2)c1,19.2*,-48.0,21.9,5.1
Cc1ccc(-n2c(N)c(S(=O)(=O)c3ccccc3)c3nc4ccccc4nc32)cc1,7.7,nt,nt,nt
CCSc1nc(-c2cccnc2)ccc1C#N,0.1,-4.6,-6.5,nt
CN(C)c1nc(C=C(C#N)C#N)c(Cl)n1-c1ccc(F)cc1,1.1,nt,nt,nt
Cc1ccccc1Oc1ccc(-c2nc(N)nc(N)n2)cc1,12.3*,1.8,-31.4,1.6
COc1cccc(/C=N/NC(=O)c2ccccc2N(Cc2ccccc2)S(=O)(=O)c2ccccc2)c1OC,0.3,-11.3,-10.4,nt
O=C(CCCNC(=O)/C(=C/c1ccc(F)cc1)NC(=O)c1ccccc1)OCc1ccccc1,5.4,-14.6,-2.2,nt
Cc1sc2nc(C3CC3)nc(SCC(=O)N3CCc4ccccc4C3)c2c1C,1.8,-21.4,-4.3,nt
CC(C)CNC(=S)NC(=O)c1ccc(F)cc1,-0.1,1.2,-4.7,nt
NS(=O)(=O)c1ccc(CCNC(=O)COC(=O)CN2C(=O)C3CCCCC3C2=O)cc1 (stereo not drawn),3.4,nt,nt,nt
Cn1c(SCC(=O)c2c(N)n(C)c(=O)n(C)c2=O)nnc1-c1ccccc1F,2.1,nt,nt,nt
Cc1ccc(NC(=O)CNC(=O)c2cccs2)cc1S(=O)(=O)Nc1ccc(Cl)cc1,11.9*,-25.2,-0.6,2.5
Cc1cc(Sc2nc(NC(C)C)nc(NC(C)C)n2)nc(Cl)n1,0.7,nt,nt,nt
CCSc1ccc(-c2nn(-c3ccccc3)cc2/C=C(/C#N)C(=O)NCCCOC)cc1,17.3*,-9.7,10.4,4.8
SMILES,RAM network inh,Yeast growth inh,Yeast lifespan up,RAM efflux-def
CCCCn1c(O)c(/C=C/C=C/C=Nc2ccccc2)sc1=S,13.2*,nt,nt,5.9
CC(C)(C)C(=O)Nc1cc(NC(=O)C(C)(C)C)cc(C(=O)Nc2cc(C(=O)O)cc(C(=O)O)c2)c1,1.6,-24.2,-2.6,nt
Cc1ccc(CN2CCSc3ccc(C(=O)NCc4ccco4)cc32)cc1,13.5*,nt,nt,2.4
CCOc1c(OC(C)=O)ccc(/C=C/c2ccc3cccc(OC(C)=O)c3n2)c1[N+](=O)[O-],2.1,-30.5,-4.6,nt
CCOC(=O)N1CCC(N(CCN(C)C)C(=S)Nc2cc(Cl)ccc2C)CC1,-1.2,nt,nt,nt
CCCCCC(=O)NCc1c(C(F)(F)F)nn(C)c1N1CCOCC1,0.3,nt,nt,nt
COc1cccc(/C=C/C(=O)OCC(=O)Nc2cc(C(F)(F)F)ccc2Cl)c1,11.5*,-27.6,4.4,1.4
COc1ccc(NC(=O)Nc2cccc(C(F)(F)F)c2)cn1,1.0,nt,nt,nt
CCN(CC)S(=O)(=O)c1cccc(-c2nnc(SCC(=O)c3cc(C)n(C)c3C)o2)c1,3.5,-58.5,-5.2,nt
Fc1ccc(N/N=C/C=C/c2ccccc2)c(F)c1,0.9,-35.0,-7.3,nt
CC(C)CC(=O)Nc1ccc(-c2nc3ccccc3c(=O)[nH]2)cc1,5.1,-83.0,5.0,nt
CCCc1nnc(NC(=O)CCC(=O)N2CCN(C3c4ccccc4-c4ccccc43)CC2)s1,5.6,-5.6,-1.1,nt
Cc1cc(C(=O)OCC(=O)NCc2ccc(Cl)cc2)c(C)o1,1.9,nt,nt,nt
CCOC(=O)c1ccc(NC(=O)c2cc(OC)c(OC)c(OC)c2Br)cc1,0.7,-21.4,-3.6,nt
CCOC(=O)c1cc(C#N)c(Oc2ccc(F)cc2)nc1-c1ccccc1,7.9,-55.7,-5.3,nt
O=c1c2ccccc2nc(SCc2cccc(F)c2)n1-c1cccc(S(=O)(=O)N2CCCC2)c1,12.7*,-32.5,8.0,1.9
Cc1cc(C)cc(-n2c(C)nc3cc(C(=O)O)ccc32)c1,-0.4,nt,nt,nt
